Assay results as given in ChEMBL document CHEMBL5346966, “Discovery and Characterization of PROTACs Targeting Tissue Transglutaminase (TG2)” (J Med Chem, 2023).
Active and inactive are the calls of the source. The calls are words filed in the database; no cut-off is given here.

How the values were obtained:
SK-OV-3 [1] = assay: Inhibition of cell migration in human SK-OV-3 cells at 10 uM incubated for 18 hrs by crystal violet staining based transwell migration assay; type: functional
Outline: (§1)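 Transwell migration through 8 μm pores: 15,000 OVCAR5 or SKOV3 cells in serum-free medium with compound or control in upper chamber, 10% serum below. After 18 h, migrated cells fixed in 4% PFA, stained with crystal violet and counted at 40×. n = 3.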

SK-OV-3 [2] = assay: Inhibition of cell migration in human SK-OV-3 cells at 10 uM incubated for 18 hrs by crystal violet staining based wound healing assay; type: functional
OVCAR-5 [3] = assay: Inhibition of cell migration in human OVCAR-5 cells at 10 uM incubated for 18 hrs by crystal violet staining based transwell migration assay; type: functional; outline: as §1
OVCAR-5 [4] = assay: Inhibition of cell migration in human OVCAR-5 cells at 10 uM incubated for 18 hrs by crystal violet staining based wound healing assay; type: functional
[5] = biological target: T1, Protein-glutamine gamma-glutamyltransferase (Homo sapiens) (UniProt P21980); assay: Induction of TG2 degradation in human OVCAR-5 cells assessed as reduction in TG2 level at 0.1 to 10 uM measured after 6 hrs by Western blot analysis; type: cell-based; details: dose 0.1-10 µM
T1 sequence (whole entry): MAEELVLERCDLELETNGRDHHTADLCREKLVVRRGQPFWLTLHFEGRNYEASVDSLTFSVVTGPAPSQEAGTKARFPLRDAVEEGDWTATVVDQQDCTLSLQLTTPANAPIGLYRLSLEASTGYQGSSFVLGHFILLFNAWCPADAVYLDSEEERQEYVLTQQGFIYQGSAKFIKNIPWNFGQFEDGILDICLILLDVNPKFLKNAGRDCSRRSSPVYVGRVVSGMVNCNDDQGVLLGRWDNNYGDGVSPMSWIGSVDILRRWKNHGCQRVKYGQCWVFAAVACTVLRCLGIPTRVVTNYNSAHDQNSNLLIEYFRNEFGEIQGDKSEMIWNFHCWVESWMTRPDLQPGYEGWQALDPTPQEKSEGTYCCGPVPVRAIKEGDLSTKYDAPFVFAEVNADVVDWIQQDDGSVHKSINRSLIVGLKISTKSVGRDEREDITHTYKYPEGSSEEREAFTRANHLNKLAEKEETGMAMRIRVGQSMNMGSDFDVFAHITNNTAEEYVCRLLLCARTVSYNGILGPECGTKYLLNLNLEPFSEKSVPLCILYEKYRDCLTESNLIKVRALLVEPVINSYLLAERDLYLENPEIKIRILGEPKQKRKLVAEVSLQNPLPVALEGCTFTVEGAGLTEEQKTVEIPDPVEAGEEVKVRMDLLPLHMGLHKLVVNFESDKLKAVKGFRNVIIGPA
Outline: (§2)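 Cells on 6 cm dishes treated for 6 or 24 h; OVCAR5 at 0.1, 1 and 10 μM, SKOV3 at 1 and 10 μM; DMSO control. RIPA lysates quantified by Bradford, then western blot with anti-TG2 and GAPDH antibodies (1:1000, overnight 4 °C). Bands quantified by densitometry; n = 3.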

[6] = biological target: T1, Protein-glutamine gamma-glutamyltransferase (Homo sapiens); assay: Induction of TG2 degradation in human SK-OV-3 cells assessed as reduction in TG2 level at 0.1 to 10 uM measured after 6 hrs by Western blot analysis; type: cell-based; details: dose 0.1-10 µM
OVCAR-5 [7] = assay: Inhibition of cell adhesion to fibronectin in human OVCAR-5 cells at 10 uM incubated for 6 hrs by CCK-8 assay; type: functional, cell-based
Outline: (§3)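 Wells coated for 1 h with 10 μg/mL fibronectin in PBS. After PBS wash, attached cells counted by CCK-8 absorbance at […]. n = 3.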

SK-OV-3 [8] = assay: Inhibition of cell adhesion to fibronectin in human SK-OV-3 cells at 10 uM incubated for 6 hrs by CCK-8 assay; type: functional, cell-based; outline: as §3
[9] = biological target: T1, Protein-glutamine gamma-glutamyltransferase (Homo sapiens); assay: Induction of TG2 degradation in human SK-OV-3 cells assessed as reduction of TG2 level treated every 6 to 8 hrs for 24 hrs by Western blot analysis; type: cell-based; details: dose 1-10 µM
Outline: (§4)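 OVCAR5 or SKOV3 cells given compound at 1 or 10 μM, redosed every 6–8 h over 24 h. TG2 measured at 24 h by western blot of RIPA lysates.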

[10] = biological target: T1, Protein-glutamine gamma-glutamyltransferase (Homo sapiens); assay: Induction of TG2 degradation in human SK-OV-3 cells assessed as reduction of TG2 level at 10 uM incubated for 6 hrs followed by MG132 addition and measured after 8 hrs by Western blot analysis; type: cell-based; details: time 14.0 hrs
Outline: (§5)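 Proteasome dependence checked in OVCAR5 or SKOV3 cells: compound at 10 μM for 6 h, with MG132 at 20 μM for 8 h. TG2 measured by western blot, and band intensity expressed relative to DMSO control. n = 3.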

[11] = biological target: T1, Protein-glutamine gamma-glutamyltransferase (Homo sapiens); assay: Potency index, ratio of MT4 KD to test compound KD for binding affinity to TG2 (unknown origin) assessed as dissociation constant at 30 degree C by isothermal titration calorimetry
[12] = biological target: T1, Protein-glutamine gamma-glutamyltransferase (Homo sapiens); assay: Induction of TG2 degradation in human SK-OV-3 cells assessed as reduction in TG2 level at 0.1 to 30 uM by Western blot analysis; type: cell-based; details: dose 0.1-30 µM, time 2-12 hrs, TDE = time-dependent effect
Outline: (§6)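 SKOV3 cells treated with 0.1, 0.3, 1, 3, 10 or 30 μM for 0, 2, 6, 12 and 24 h. TG2 measured by western blot of RIPA lysates with GAPDH reprobe after stripping, followed by densitometry. n = 3 experimental replicates.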

[13] = biological target: T1, Protein-glutamine gamma-glutamyltransferase (Homo sapiens); assay: Induction of TG2 degradation in human SK-OV-3 cells assessed as reduction in TG2 level measured within 6 hrs by Western blot analysis; type: cell-based; details: dose 0.1-10 µM
[14] = biological target: T1, Protein-glutamine gamma-glutamyltransferase (Homo sapiens); assay: Induction of TG2 degradation in human SK-OV-3 cells assessed as reduction in TG2 level at 10 uM incubated for 6 hrs in presence of VHL-L by Western blot analysis; type: cell-based
Outline: (§7)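 OVCAR5 or SKOV3 cells treated for 6 h with compound at 10 μM plus 10 μM VHL ligand as competitor. TG2 measured by western blot with densitometry against control. n = 3.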

[15] = biological target: T1, Protein-glutamine gamma-glutamyltransferase (Homo sapiens); assay: Induction of TG2 degradation in human SK-OV-3 cells assessed as reduction of TG2 level at 1 to 10 uM measured after 12 hrs by Western blot analysis; type: cell-based; details: dose 1-10 µM, time 24.0 hrs, in the assay text read “24 hrs” for “12 hrs”; outline: as §6
[16] = biological target: T1, Protein-glutamine gamma-glutamyltransferase (Homo sapiens); assay: Induction of TG2 degradation in human SK-OV-3 cells assessed as reduction in TG2 level at 0.1 to 10 uM measured after 24 hrs by Western blot analysis; type: cell-based; details: dose 0.1-10 µM
[17] = biological target: T1, Protein-glutamine gamma-glutamyltransferase (Homo sapiens); assay: Induction of TG2 degradation in human OVCAR-5 cells assessed as reduction of TG2 level treated every 6 to 8 hrs for 24 hrs by Western blot analysis; type: cell-based; details: dose 1-10 µM; outline: as §4
[18] = biological target: T1, Protein-glutamine gamma-glutamyltransferase (Homo sapiens); assay: Induction of TG2 degradation in human OVCAR-5 cells assessed as reduction in TG2 level at 10 uM incubated for 6 hrs in presence of VHL-L by Western blot analysis; type: cell-based; outline: as §7
[19] = biological target: T1, Protein-glutamine gamma-glutamyltransferase (Homo sapiens); assay: Induction of TG2 degradation in human OVCAR-5 cells assessed as reduction in TG2 level measured within 6 hrs by Western blot analysis; type: cell-based; details: dose 0.1-10 µM
SK-OV-3 [20] = assay: Cytotoxicity against human SK-OV-3 cells assessed as cell death at 0.1 to 30 uM treated every 6 to 8 hrs for 5 days by CCK-8 assay; type: functional, cell-based; details: dose 0.1-30 µM, time 5.0 day
Outline: (§8)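 OVCAR5 and SKOV3 cells in 96-well plates given compound at 0.1, 0.3, 1, 3, 10 or 30 μM, redosed every 6–8 h over 5 days. Viable cells measured by CCK-8 absorbance at […]. n = 3.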

OVCAR-5 [21] = assay: Cytotoxicity against human OVCAR-5 cells assessed as cell death at 0.1 to 30 uM treated every 6 to 8 hrs for 5 days; type: functional, cell-based; details: dose 0.1-30 µM, time 5.0 day; outline: as §8
[22] = biological target: T1, Protein-glutamine gamma-glutamyltransferase (Homo sapiens); assay: Induction of TG2 degradation in human OVCAR-5 cells assessed as reduction of TG2 level at 1 to 10 uM measured after 24 hrs by Western blot analysis; details: dose 1-10 µM
[23] = biological target: T1, Protein-glutamine gamma-glutamyltransferase (Homo sapiens); assay: Induction of TG2 degradation in human OVCAR-5 cells assessed as reduction in TG2 level at 0.1 to 10 uM measured after 24 hrs by Western blot analysis; type: cell-based; details: dose 0.1-10 µM; outline: as §2
[24] = biological target: T1, Protein-glutamine gamma-glutamyltransferase (Homo sapiens); assay: Induction of TG2 degradation in human SK-OV-3 cells assessed as maximal degradation at 10 to 30 uM measured after 6 hrs by Western blot analysis; type: cell-based; details: dose 10-30 µM; outline: as §6
[25] = biological target: T1, Protein-glutamine gamma-glutamyltransferase (Homo sapiens); assay: Induction of TG2 degradation in human OVCAR-5 cells assessed as reduction in TG2 level at 10 uM incubated for 6 hrs followed by MG132 addition and measured after 8 hrs by Western blot analysis; type: cell-based; details: time 14.0 hrs; outline: as §5
[26] = biological target: T1, Protein-glutamine gamma-glutamyltransferase (Homo sapiens); assay: Induction of TG2 degradation in human SK-OV-3 cells assessed as reduction in TG2 level measured after 2 to 12 hrs by Western blot analysis; type: cell-based; details: dose 0.1-30 µM, time 2-12 hrs; outline: as §6
[27] = biological target: T2, Protein-glutamine gamma-glutamyltransferase (Homo sapiens, UniProt P21980); assay: Binding affinity to TG2 (unknown origin) assessed as dissociation constant at 30 degree C by isothermal titration calorimetry
T2 sequence (P21980 whole entry): T1 sequence (whole entry)

Activity [5] | Activity [6] | Activity [9] | Activity [10] | Ratio [11] | Activity [12] | Activity [13] | Activity [14] | Activity [15] | Activity [16] | Activity [17] | Activity [18] | Activity [19] | Structure (SMILES) | inhibition (SK-OV-3 [1]) | inhibition (SK-OV-3 [2]) | inhibition (OVCAR-5 [3]) | inhibition (OVCAR-5 [4]) | inhibition (OVCAR-5 [7]) | inhibition (SK-OV-3 [8]) | Activity (SK-OV-3 [20]) | further results
inactive | inactive |  |  |  |  |  |  |  |  |  |  |  | Cc1cc(N(C)CCOCCC(=O)N[C@H](C(=O)N2C[C@@H](O)C[C@H]2C(=O)NCc2ccc(-c3scnc3C)cc2)C(C)(C)C)nc(Nc2ccc(NC(=O)Cc3ccccc3)cc2)n1 | inactive | inactive | inactive | inactive | inactive | inactive |  | 
 |  | Active | inactive | > 12.8 | Tde | Dose-Dependent Effect | inactive | inactive | inactive | Active | inactive | Dose-Dependent Effect | Cc1cc(N(C)CCOCCC(=O)N[C@H](C(=O)N2C[C@H](O)C[C@H]2C(=O)NCc2ccc(-c3scnc3C)cc2)C(C)(C)C)nc(Nc2ccc(NC(=O)Cc3ccccc3)cc2)n1 | Active | Active | Active | Active | Active | Active | inactive | Activity (OVCAR-5 [21]): inactive; Activity [22]: inactive; Activity [23]: inactive; Activity [24]: Active; Activity [25]: inactive; Activity [26]: Dose-Dependent Effect; Kd [27]: > 100 µM
 |  | Active | inactive | 8.8 | Tde | Dose-Dependent Effect | inactive | inactive | inactive | Active | inactive | Dose-Dependent Effect | Cc1cc(N(C)CCOCCOCCOCCOCCOCCC(=O)N[C@H](C(=O)N2C[C@H](O)C[C@H]2C(=O)NCc2ccc(-c3scnc3C)cc2)C(C)(C)C)nc(Nc2ccc(NC(=O)Cc3ccccc3)cc2)n1 | Active | Active | Active | Active | Active | Active | inactive | Activity (OVCAR-5 [21]): inactive; Activity [22]: inactive; Activity [23]: inactive; Activity [24]: Active; Activity [25]: inactive; Activity [26]: Dose-Dependent Effect
inactive | inactive |  |  |  |  |  |  |  |  |  |  |  | Cc1cc(N(C)CCOCCOCCOCCOCCOCCC(=O)N[C@H](C(=O)N2C[C@@H](O)C[C@H]2C(=O)NCc2ccc(-c3scnc3C)cc2)C(C)(C)C)nc(Nc2ccc(NC(=O)Cc3ccccc3)cc2)n1 | inactive | inactive | inactive | inactive | inactive | inactive |  | 
